This is an account of results in article PMC5357606 (Journal of the American Chemical Society, 2017).

The target in assay [1] is T1, InhA (Mycobacterium tuberculosis, UniProt P9WGR1). Kind of assay: Progress curve analysis of InhA inhibition. Particulars: for kon, overall: (k5+k6)/Ki^app; for k5: EI to EI*; for k6: EI* to EI; for tR: residence time from progress curve analysis. It is filed as biochemical.
In assay [2] the test system is M. tuberculosis. As to the kind of experiment: MIC determination, microplate Alamar Blue assay. Particulars: 37 °C, 6 days + 24 h. Format: cell-based. For orientation: Resazurin is reduced to fluorescent resorufin, in cell work by metabolically active cells.
Assay [3] deals with T1, InhA. Kind of assay: [32P]-NAD+ direct dissociation kinetics. It is filed as binding. To be noted: 32P-NAD+ direct dissociation method. Summed up:
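InhA expressed in E. coli BL21(DE3) pLysS and purified by Ni2+-NTA and size exclusion. Ternary complex formed with 15 μM InhA, 20 μM NAD+ plus [32P]-NAD+, and 200 μM inhibitor in 30 mM PIPES pH 6.8, 150 mM NaCl, 1 mM EDTA. Spin column removed free ligand; rapid dilution into buffer started dissociation. Timed aliquots ultrafiltered (10 kDa). Run at 20 °C, or 25 °C for two compounds. kon,overall from koff via Equation 5.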

In assay [4] the target is T1, InhA. Kind of assay: Second-harmonic generation. To be noted: 10 μM compound. Format: binding.
The mark [5] stands for this setting: 20 °C, calculated from Ki^app, Ki^*app, k6.
Setting [6] is: read-out: Ki^*app, 20 °C, final EI* complex.
[7] abbreviates: read-out: Ki^app, 20 °C, initial EI complex.

Where two headings read alike, the source gives them in different places.

T1 sequence (P9WGR1 whole entry, looked up): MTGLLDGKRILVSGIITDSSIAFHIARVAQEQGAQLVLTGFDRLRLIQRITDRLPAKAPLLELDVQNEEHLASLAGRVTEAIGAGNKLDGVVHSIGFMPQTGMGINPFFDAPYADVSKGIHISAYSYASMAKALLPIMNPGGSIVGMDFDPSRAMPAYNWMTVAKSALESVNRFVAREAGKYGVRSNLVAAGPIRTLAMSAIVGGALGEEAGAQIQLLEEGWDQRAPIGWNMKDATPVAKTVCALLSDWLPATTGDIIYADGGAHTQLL

In general, MIC refers to the least concentration at which growth counts as inhibited. For `CCCCCCc1ccc(Oc2ccccc2C#N)c(O)c1` [PT119], in assay [1] (20 °C), the “kon, overall” value came out at 8330 M⁻¹ s⁻¹; the k6 came out at 0.020 ± 0.0040 min⁻¹; the tR is 50 ± 0.4 min. Also, in assay [1] (setting [5]), the k5 is 5.0 min⁻¹. Further, the Ki in assay [1] (setting [6]) worked out at 40 ± 1 nM. For the same compound, the Ki in assay [1] (setting [7]) is 10000 ± 2000 nM. Also, the minimum inhibitory concentration (MIC) in assay [2] is 2.5 µg/mL. Further, the tR direct dissociation in assay [3] (20 °C) stood at 47 ± 4 min. The “time course of SHG conformational change” value in assay [4] (30-min time course) is listed as “require a longer time to reach a plateau compared to PT155”. Moreover, the “increase in SHG intensity” value in assay [4] (30 min after addition, His-tagged InhA, N = 4, mean ± SE) is 13.1± 0.8%.

For the compound `Cc1ccccc1Oc1ccc(Cn2cc(-c3ccccc3)nn2)cc1O` [PT163], in assay [1] (25 °C, calculated), the k5 was 3.20 min⁻¹. In assay [1] (25 °C), this compound yielded a k6 of 0.0092 ± 0.002 min⁻¹ and a tR of 113 ± 28 min. The tR direct dissociation in assay [3] (25 °C) came out at 114 ± 18 min.

As for `CCCCCCc1ccc(Oc2ccccc2C)c(O)c1` [PT70], in assay [1] (20 °C), the “kon, overall” value worked out at 20000 M⁻¹ s⁻¹; the k6 is 0.036 ± 0.010 min⁻¹; the tR amounted to 30 ± 7 min. In assay [1] (setting [5]), the k5 is 0.23 min⁻¹. The Ki in assay [1] (setting [6]) was 29 ± 4 nM. The Ki in assay [1] (setting [7]) amounted to 210 ± 34 nM. Further, the MIC in assay [2] is 3.13 µg/mL. The tR direct dissociation in assay [3] (20 °C) was 40 ± 4 min.

In general, kon refers to the second-order rate constant of association. Consider `CCCCCCc1ccc(Oc2ccccc2F)c(O)c1` [PT113], for which the k5 in assay [1] (setting [5]) was 0.18 min⁻¹. In assay [1] (20 °C), this compound gave a k6 of 0.026 ± 0.004 min⁻¹ and a tR of 38 ± 5 min. The compound also returned a Ki in assay [1] (Ki^*app, 20 °C, final EI* complex) of 27 ± 1 nM. Moreover, in assay [1] (Ki^app, 20 °C, initial EI complex), the Ki turned out to be 220 ± 6 nM. Moreover, in assay [1] (read-out: kon, overall), the on-rate constant (kon) was 16000 M⁻¹ s⁻¹. Also, the tR direct dissociation in assay [3] (20 °C) is 31 ± 5 min.

Take `CCCCCCc1ccc(Oc2ccccc2Cl)c(O)c1` [PT91]: in assay [1] (20 °C), the “kon, overall” value worked out at 41700 M⁻¹ s⁻¹; the k6 turned out to be 0.013 ± 0.005 min⁻¹; the tR worked out at 90 ± 37 min. Besides, the k5 in assay [1] (setting [5]) is 0.12 min⁻¹. In assay [1] (setting [6]), the Ki was determined as 5 ± 2 nM. The Ki in assay [1] (setting [7]) was 52 ± 25 nM. Also, in assay [2], the MIC worked out at 1.56 µg/mL. The same compound came in with a tR direct dissociation in assay [3] (20 °C) of 148 ± 13 min.
